The values below come from ChEMBL document CHEMBL1151304, “Preparation and cytotoxic effect of ceanothic acid derivatives” (J Nat Prod, 1998).

SMILES strings stand for the structures. ≈ marks a conversion by molar mass, not a printed value.

For series [1], the system named is OVCAR-3. The experiment in a line: Cytotoxicity against human OVCAR-3 cells assessed as cell survival after 48 hrs by MTT assay relative to control. The format is functional. Set-up: concentration or dose not given beside the values. The essentials: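 OVCAR-3 (human ovarian adenocarcinoma) cells were kept in RPMI 1640 with 10% heat-inactivated FCS, streptomycin, penicillin and 2 mM glutamine at 37 °C under 5% CO₂. They were seeded at 2 × 10⁴ cells/well and grown 24 h. The medium was then swapped for one holding compound and 2% FCS for 48 h. MTT (5 mg/mL stock in PBS) went on for 4 h in serum-free medium, then SDS/DMF lysis overnight, and absorbance was read at 570 nm.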
For orientation: Tetrazolium dyes change colour on reduction, which living cells bring about.

Series [2] concerns HeLa. The experiment in a line: Cytotoxicity against human HeLa cells assessed as cell survival after 48 hrs by MTT assay relative to control. In kind it is functional. Set-up: concentration or dose not given beside the values. The method, boiled down:
(§1)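 FS-5 foreskin fibroblasts and HeLa cervical carcinoma cells were grown in DMEM with 10% heat-inactivated FCS, antibiotics and glutamine at 37 °C under 5% CO₂. They were seeded at 2 × 10⁴ cells/well and held 24 h, then exposed for 48 h to compound in medium with 2% FCS. MTT (5 mg/mL stock in PBS) went on for 4 h, then SDS/DMF lysis overnight, and A570 was read.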

Series [3] is described as follows: Cytotoxicity against human FS5 cells assessed as cell survival after 48 hrs by MTT assay relative to control. In kind it is cell-based. Details: concentration or dose not given beside the values. The conditions noted are these: read-out: Survival. The method, boiled down:
as §1

Series [4] has as its system OVCAR-3. Nature of the series: Cytotoxicity against human OVCAR-3 cells after 48 hrs by MTT assay. The conditions noted are these: OVCAR-3, 48 h. The format is functional, cell-based. The method, boiled down:
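OVCAR-3 ovarian adenocarcinoma cells kept in RPMI 1640 with 10% heat-inactivated FCS, 100 µg/mL streptomycin, 100 IU/mL penicillin, 2 mM glutamine at 37 °C, 5% CO2. Plated at 2 × 10⁴ cells/well and cultured 24 h, then treated 48 h in 2% FCS medium. After washing, MTT incubation 4 h, overnight lysis in 20% SDS/50% DMF, absorbance at 570 nm.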

Series [5] relates to HeLa. Nature of the series: Cytotoxicity against human HeLa cells after 48 hrs by MTT assay. The format is functional, cell-based. The method, boiled down:
(§2)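 FS-5 foreskin fibroblasts and HeLa cervical carcinoma cells grown in DMEM with 10% heat-inactivated FCS, penicillin, streptomycin, glutamine (37 °C, 5% CO2). Seeded at 2 × 10⁴ cells/well and left 24 h, then exposed 48 h to compounds in medium with 2% FCS. Washed, MTT added for 4 h at 37 °C, lysed overnight in SDS/DMF, A570 read.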

The nature of series [6]: Cytotoxicity against human FS5 cells after 48 hrs by MTT assay. The format is cell-based. The conditions noted are these: FS5, 48 h. The essentials: as §2
Series [7] relates to OVCAR-3. The experiment in a line: Cytotoxicity against human OVCAR-3 cells assessed as cell survival at 10 ug/ml after 48 hrs by MTT assay relative to control. In kind it is functional. The conditions noted are these: OVCAR-3, 48 h, read-out: Survival.
Series [8] relates to HeLa. Nature of the series: Cytotoxicity against human HeLa cells assessed as cell survival at 10 ug/ml after 48 hrs by MTT assay relative to control. The format is functional. The conditions noted are these: read-out: Survival.
The nature of series [9]: Cytotoxicity against human FS5 cells assessed as cell survival at 10 ug/ml after 48 hrs by MTT assay relative to control. The format is cell-based. The conditions noted are these: read-out: Survival.

Consider `C=C(C)[C@@H]1CC[C@]2(C(=O)O)CC[C@]3(C)[C@H](CC[C@@H]4[C@@]5(C)CCC(C)(C)[C@@H]5CC[C@]43C)[C@@H]12`, for which the Survival is 55% in the series on OVCAR-3 [1] and 48% with HeLa [2]. Besides, the viability at 48 h in [3] was 85%.

On to `C=C(C)[C@@H]1CC[C@]2(C(=O)O)CC[C@]3(C)[C@H](CC[C@@H]4[C@@]5(C)CC(=O)C(C)(C)[C@@H]5CC[C@]43C)[C@@H]12`, for which the Survival amounted to 0% in the series with OVCAR-3 [1] and 4% in the series on HeLa [2]. Further, in series [3], the viability at 48 h was determined as 16%. Further, the figures for the IC50 (in the series on OVCAR-3 [4]; with HeLa [5]; in series [6]) were 2.8 µg/mL (≈ 6.35 µM), 6.6 µg/mL (≈ 15 µM) and 11.3 µg/mL (≈ 25.6 µM), respectively.

Take `C=C(C)[C@@H]1CC[C@]2(C(=O)O)CC[C@]3(C)[C@H](CC[C@@H]4[C@@]5(C)C[C@H](O)C(C)(C)[C@@H]5CC[C@]43C)[C@@H]12`: the Survival is listed as 0% in the series on OVCAR-3 [1] and 18% with HeLa [2]. Also, the viability at 48 h in [3] worked out at 67%. Moreover, the IC50 amounted to 4.7 µg/mL (≈ 10.6 µM) with OVCAR-3 [4], 9.1 µg/mL (≈ 20.6 µM) in the series on HeLa [5] and 29.6 µg/mL (≈ 66.9 µM) in series [6].

As to `C=C(C)[C@@H]1CC[C@]2(C(=O)O)CC[C@]3(C)[C@H](CC[C@@H]4[C@@]5(C)C=CC(C)(C)[C@@H]5CC[C@]43C)[C@@H]12`, the Survival in the series on OVCAR-3 [1] worked out at 0%; with HeLa [2], 17%. In [3], the viability at 48 h amounted to 33%. Also, the IC50 came out at 3.5 µg/mL (≈ 8.24 µM) in the series with OVCAR-3 [4], 7.1 µg/mL (≈ 16.7 µM) in the series on HeLa [5] and 22.7 µg/mL (≈ 53.5 µM) in series [6].

Turning to `C=C(C)[C@@H]1CC[C@]2(C(=O)O)CC[C@]3(C)[C@H](CC[C@@H]4[C@@]5(C)CC[C@H](O)C(C)(C)[C@@H]5CC[C@]43C)[C@@H]12` [BETULINIC ACID], the Survival turned out to be 0% in the series on OVCAR-3 [1] and 25% in the series with HeLa [2]. Also, in [3], the viability at 48 h was determined as 39%. Besides, the values for the IC50 (in the series with OVCAR-3 [4]; with HeLa [5]; in series [6]) were 0.9 µg/mL (≈ 1.97 µM), 0.8 µg/mL (≈ 1.75 µM) and 20.7 µg/mL (≈ 45.3 µM), respectively.

For the compound `C=C(C)[C@@H]1CC[C@]2(C(=O)O)CC[C@]3(C)[C@H](CC[C@@H]4[C@@]5(C)[C@@H](C(=O)O)[C@H](O)C(C)(C)[C@@H]5CC[C@]43C)[C@@H]12` [CEANOTHIC ACID], the Survival in the series on OVCAR-3 [1] amounted to 68%; with HeLa [2], 65%. Besides, in series [3], the viability at 48 h was 81%.

Regarding `C=C(C)[C@@H]1CC[C@]2(C(=O)O)CC[C@]3(C)[C@H](CC[C@@H]4[C@@]5(C)C(C(=O)O)=CC(C)(C)[C@@H]5CC[C@]43C)[C@@H]12`, the Survival with OVCAR-3 [1] turned out to be 51%; with HeLa [2], 50%. The viability at 48 h in series [3] is 87%.

For the compound `C=C(C)[C@@H]1CC[C@]2(C(=O)O)CC[C@]3(C)[C@H](CC[C@@H]4[C@@]5(C)[C@@H](CO)[C@H](O)C(C)(C)[C@@H]5CC[C@]43C)[C@@H]12`, the Survival is given as 25% with OVCAR-3 [1] and 22% with HeLa [2]. In series [3], the viability at 48 h is 43%.

Consider `COc1cccc2c1C(=O)c1c(O)c3c(c(O)c1C2=O)C[C@@](O)(C(=O)CO)C[C@@H]3O[C@H]1C[C@H](N)[C@H](O)[C@H](C)O1` [DOXORUBICIN], for which the figures for the viability at 10 µg/mL in the series with OVCAR-3 [7] and in the series with HeLa [8] were 21% and 19%, respectively. For the same compound, the viability at 48 h, 10 ug/ml in [9] amounted to 56%.

A word on the IC50: it is the concentration that gives 50% inhibition.
